# Measurements reported in ChEMBL document CHEMBL1152965, “Synthesis and in vitro antiplasmodial evaluation of 4-anilino-2-trichloromethylquinazolines” (Bioorg Med Chem, 2009).
# Key:
# [1] = test system: HepG2; assay: Cytotoxicity against human HepG2 cells after 72 hrs by MTT assay; assay type: cell-based; conditions: HepG2, 72 h
# Method in brief: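 HepG2 cells plated in RPMI with 10% FBS and grown 24 h, then exposed to a range of compound concentrations for 72 h at 37 °C, 6% CO₂. MTT (5 mg/mL stock) added for 2 h, formazan dissolved in DMSO and read at 570 nm against 630 nm. Viability expressed as percent of untreated control. CC50 taken from the dose-response curve.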
# [2] = test system: Salmonella enterica subsp. enterica; assay: Mutagenic activity in Salmonella Typhimurium TA98 assessed as number of spontaneous and drug-induced revertants after 48 hrs in presence of 4% S9 mixture by Ames test; assay type: toxicity, organism-based; conditions: salmonella enterica subsp. enterica serovar typhimurium
# Method in brief: (§1)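 Liquid-incubation Ames variant. Tester strains grown overnight in nutrient broth. 5×10^-3 M DMSO solution of compound added to 0.1 mL culture, with or without 4% S9 mix, 1 h at 37 °C with shaking. Top agar added and mixture plated on Vogel-Bonner agar. After 48 h at 37 °C in the dark, revertants per plate counted with a laser colony counter.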
# [3] = test system: K562; assay: Cytotoxicity against human K562 cells after 72 hrs by flow cytometry; assay type: cell-based; conditions: K562, 72 h
# Method in brief: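 Chemosensitive K562 subline, late log phase, in phenol-red-free RPMI with 10% serum. Compound range added in duplicate (DMSO <0.5%). After 72 h at 37 °C, 6% CO₂, cells stained with propidium iodide and live cells in a 100 µL sample counted by flow cytometry. IC50 from non-linear regression of dose-response curves, mean of three independent experiments.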
# [4] = test system: Salmonella enterica subsp. enterica; assay: Mutagenic activity in Salmonella Typhimurium TA100 assessed as number of spontaneous and drug-induced revertants after 48 hrs in presence of 4% S9 mixture by Ames test; assay type: toxicity, organism-based; conditions: salmonella enterica subsp. enterica serovar typhimurium; method in brief: as §1
# [5] = test system: Salmonella enterica subsp. enterica; assay: Mutagenic activity in Salmonella Typhimurium TA97a assessed as number of spontaneous and drug-induced revertants after 48 hrs in absence of 4% S9 mixture by Ames test; assay type: toxicity, organism-based; conditions: salmonella enterica subsp. enterica serovar typhimurium; method in brief: as §1
# [6] = test system: Salmonella enterica subsp. enterica; assay: Mutagenic activity in Salmonella Typhimurium TA102 assessed as number of spontaneous and drug-induced revertants after 48 hrs in presence of 4% S9 mixture by Ames test; assay type: toxicity, organism-based; conditions: salmonella enterica subsp. enterica serovar typhimurium; method in brief: as §1
# [7] = test system: Leishmania donovani; assay: Antileishmanial activity against Leishmania donovani HOM/IN/01/2001 promastigotes after 72 hrs by flow cytometry; assay type: functional, organism-based; conditions: HOM/IN/01/2001, 72 h
# Method in brief: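 GFP-transfected promastigotes, log phase, in M199 with 10% FCS and 500 µg/mL G418, seeded at 10⁵ parasites/mL. Compounds in DMSO (final <0.5% v/v) added in duplicate over a concentration range. Incubated 72 h at 27 °C.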
# [8] = Selectivity index, ratio of IC50 for human K562 cells to IC50 for chloroquine, pyrimethamine and proguanil-resistant Plasmodium falciparum W2; assay type: toxicity, cell-based; conditions: K562 cells (cytotoxicity) versus Plasmodium falciparum W2, read-out: Ratio IC50
# Method in brief: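 SI = K562 IC50 / W2 IC50. Live cells counted by flow cytometry after propidium iodide stain. IC50 by non-linear regression, mean of three independent experiments.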
# [9] = test system: Salmonella enterica subsp. enterica; assay: Mutagenic activity in Salmonella Typhimurium TA97a assessed as number of spontaneous and drug-induced revertants after 48 hrs in presence of 4% S9 mixture by Ames test; assay type: toxicity, organism-based; conditions: salmonella enterica subsp. enterica serovar typhimurium; method in brief: as §1
# [10] = test system: Salmonella enterica subsp. enterica; assay: Mutagenic activity in Salmonella Typhimurium TA102 assessed as number of spontaneous and drug-induced revertants after 48 hrs in absence of 4% S9 mixture by Ames test; assay type: toxicity, organism-based; conditions: salmonella enterica subsp. enterica serovar typhimurium; method in brief: as §1
# [11] = test system: Salmonella enterica subsp. enterica; assay: Mutagenic activity in Salmonella Typhimurium TA98 assessed as number of spontaneous and drug-induced revertants after 48 hrs in absence of 4% S9 mixture by Ames test; assay type: toxicity, organism-based; conditions: salmonella enterica subsp. enterica serovar typhimurium; method in brief: as §1
# [12] = Selectivity index, ratio IC50 for human HepG2 cells to IC50 for chloroquine, pyrimethamine and proguanil-resistant Plasmodium falciparum W2; assay type: functional
# Method in brief: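 SI = HepG2 IC50 / W2 IC50. MTT 2 h, formazan dissolved in DMSO, absorbance 570 nm (ref 630 nm). Viability as % of untreated control, IC50 from dose-response curve.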
# [13] = test system: Toxoplasma gondii; assay: Antitoxoplasmic activity against Toxoplasma gondii tachyzoites infected in HFF assessed as beta-galactosidase activity after 96 hrs by colorimetric microtiter assay; assay type: functional, organism-based
# Method in brief: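 Tachyzoites of the PRU-β-Gal strain. 10⁴ HFF cells per well grown to confluence in phenol-red-free RPMI with 10% FCS. Monolayers infected with 2.10³ parasites per well for 3 h, then compounds in DMSO (final <0.5%) added in triplicate. Incubated 96 h at 37 °C, 6% CO₂. CPRG added at 500 µM final for a further 24 h. Read at 570/630 nm, blanked on uninfected wells. IC50 from three independent experiments.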
# [14] = test system: Plasmodium falciparum; assay: Antimalarial activity as reduced parasitaemia after 48 hrs against chloroquine, pyrimethamine and proguanil-resistant Plasmodium falciparum W2 infected in type A+ human erythrocytes by flow cytometry; assay type: functional, organism-based; conditions: W2, 48 h
smiles,measurement,setting,value
Clc1cccc(Nc2nc(C(Cl)(Cl)Cl)nc3ccccc23)c1,IC50,[1],> 100 µM
same,Activity,[2],Not Active
same,IC50,[3],> 50 µM
same,Activity,[4],Not Active
same,Activity,[5],Not Active
same,Activity,[6],Not Active
same,IC50,[7],> 50 µM
same,selectivity ratio,[8],> 29.4
same,Activity,[9],Not Active
same,Activity,[10],Not Active
same,Activity,[11],Not Active
same,Ratio IC50,[12],>58.8
same,IC50,[13],> 50 µM
same,IC50,[14],1.7 µM
ClC(Cl)(Cl)c1nc(Nc2cccc(Br)c2)c2ccccc2n1,IC50,[1],> 100 µM
same,Activity,[2],Not Active
same,IC50,[3],> 50 µM
same,Activity,[4],Not Active
same,Activity,[5],Not Active
same,Activity,[6],Not Active
same,IC50,[7],> 50 µM
same,selectivity ratio,[8],> 22.7
same,Activity,[9],Not Active
same,Activity,[10],Not Active
same,Activity,[11],Not Active
same,Ratio IC50,[12],>45.5
same,IC50,[13],> 50 µM
same,IC50,[14],2.2 µM
